Measured values taken from paper PMC7658073 (Clinical Pharmacokinetics, 2020).
pIC50: −log10 of the molar value. Where two headings read alike, the source gives them in different places.

How the values were obtained:
[1] = cited from earlier work
P-glycoprotein [2] = biological target: T1, P-glycoprotein (Homo sapiens, UniProt P08183); test: Inhibitory potential towards P-gp; format: in vitro ADME
UGT1A6 = biological target: T2, UGT1A6 (Homo sapiens, UniProt P19224); test: Inhibitory potency towards UGT isoforms: UGT1A6; format: in vitro ADME
T2 sequence (P19224 27-532): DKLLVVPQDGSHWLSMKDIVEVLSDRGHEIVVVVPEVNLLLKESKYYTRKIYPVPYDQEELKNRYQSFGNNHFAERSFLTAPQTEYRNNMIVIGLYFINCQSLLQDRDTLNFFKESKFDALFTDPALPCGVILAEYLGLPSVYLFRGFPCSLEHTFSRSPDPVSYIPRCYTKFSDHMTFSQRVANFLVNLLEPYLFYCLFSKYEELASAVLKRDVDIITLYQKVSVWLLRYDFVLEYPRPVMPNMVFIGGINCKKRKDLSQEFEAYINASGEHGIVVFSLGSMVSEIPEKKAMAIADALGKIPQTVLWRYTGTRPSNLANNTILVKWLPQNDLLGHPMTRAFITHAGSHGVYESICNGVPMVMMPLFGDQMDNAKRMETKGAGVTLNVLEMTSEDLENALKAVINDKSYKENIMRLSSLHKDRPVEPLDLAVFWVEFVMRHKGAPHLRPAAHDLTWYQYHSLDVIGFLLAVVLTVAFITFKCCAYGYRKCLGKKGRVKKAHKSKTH

OAT3 = biological target: T3, OAT3 (Homo sapiens, UniProt Q8TCC7); test: Inhibitory potency towards OAT3; format: in vitro ADME
T3 sequence (Q8TCC7 1-542): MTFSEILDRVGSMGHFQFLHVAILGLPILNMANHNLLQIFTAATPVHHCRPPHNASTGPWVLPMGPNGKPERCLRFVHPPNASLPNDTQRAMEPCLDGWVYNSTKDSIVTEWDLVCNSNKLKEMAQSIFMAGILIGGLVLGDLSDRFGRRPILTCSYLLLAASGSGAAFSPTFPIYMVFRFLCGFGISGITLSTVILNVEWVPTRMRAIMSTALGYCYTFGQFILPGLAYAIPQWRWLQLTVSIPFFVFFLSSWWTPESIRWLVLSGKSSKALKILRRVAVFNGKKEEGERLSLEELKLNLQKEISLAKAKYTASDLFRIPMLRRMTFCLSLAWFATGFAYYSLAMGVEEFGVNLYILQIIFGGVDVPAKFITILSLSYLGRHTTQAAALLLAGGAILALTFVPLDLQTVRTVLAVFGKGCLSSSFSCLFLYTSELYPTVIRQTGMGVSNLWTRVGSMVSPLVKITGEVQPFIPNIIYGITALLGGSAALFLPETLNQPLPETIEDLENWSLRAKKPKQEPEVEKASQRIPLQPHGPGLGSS

[3] = All phase I studies in healthy volunteers; format: in vivo, human
In short: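 Healthy male volunteers, excluding regular medication, interacting foods/beverages or supplements, and non-adherence to smoking rules. All study drugs given orally. Tolerability recorded as treatment-emergent adverse events. Non-compartmental PK: AUC0–∞ by linear-log trapezoid plus extrapolation from the terminal log-linear slope; Cmax and trough read directly. Log-transformed parameters compared by ANOVA to give geometric mean ratios with 90% CIs.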

[4] = Phase I DDI study with sacubitril/valsartan; format: in vivo, human; conditions: administered with sacubitril/valsartan
[5] = serum albumin main binding component; ref data on file; cited from earlier work
OATP1B1 = biological target: T4, OATP1B1 (Homo sapiens, UniProt Q9Y6L6); test: Inhibitory potency towards OATP1B1; format: in vitro ADME
T4 sequence (Q9Y6L6 1-691): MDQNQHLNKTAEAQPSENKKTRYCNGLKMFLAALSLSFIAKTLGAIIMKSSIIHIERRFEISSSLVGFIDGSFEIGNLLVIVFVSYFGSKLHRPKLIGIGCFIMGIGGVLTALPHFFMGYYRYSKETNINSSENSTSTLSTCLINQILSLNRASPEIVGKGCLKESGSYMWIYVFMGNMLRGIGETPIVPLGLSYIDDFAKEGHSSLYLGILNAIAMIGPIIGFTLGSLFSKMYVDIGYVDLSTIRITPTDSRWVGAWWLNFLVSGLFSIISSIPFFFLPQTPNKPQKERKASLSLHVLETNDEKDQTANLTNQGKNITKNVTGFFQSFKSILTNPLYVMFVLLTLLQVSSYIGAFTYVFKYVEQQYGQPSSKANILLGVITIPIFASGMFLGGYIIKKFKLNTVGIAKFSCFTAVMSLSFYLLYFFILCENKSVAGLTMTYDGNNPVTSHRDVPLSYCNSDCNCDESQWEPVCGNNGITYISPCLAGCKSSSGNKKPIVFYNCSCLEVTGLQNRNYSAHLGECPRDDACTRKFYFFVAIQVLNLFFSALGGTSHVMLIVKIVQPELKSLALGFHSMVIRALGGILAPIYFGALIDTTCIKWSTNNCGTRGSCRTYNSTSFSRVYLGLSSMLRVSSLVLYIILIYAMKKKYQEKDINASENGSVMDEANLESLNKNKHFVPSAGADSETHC

[6] = Phase I DDI study with ketoconazole; format: in vivo, human
In short: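 Randomized, open-label, two-fold crossover in healthy men. Ketoconazole 200 mg BID orally for 3 days, given before and with a single oral 1.25 mg dose of test compound, fed, versus test compound alone.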

[7] = ref data on file, cited from earlier work
MATE2K = MATE2K (Homo sapiens, UniProt Q86VL8); test: Inhibitory potency towards MATE2K; format: in vitro ADME
Chain of MATE2K (Q86VL8 1-566 isoform Q86VL8-3): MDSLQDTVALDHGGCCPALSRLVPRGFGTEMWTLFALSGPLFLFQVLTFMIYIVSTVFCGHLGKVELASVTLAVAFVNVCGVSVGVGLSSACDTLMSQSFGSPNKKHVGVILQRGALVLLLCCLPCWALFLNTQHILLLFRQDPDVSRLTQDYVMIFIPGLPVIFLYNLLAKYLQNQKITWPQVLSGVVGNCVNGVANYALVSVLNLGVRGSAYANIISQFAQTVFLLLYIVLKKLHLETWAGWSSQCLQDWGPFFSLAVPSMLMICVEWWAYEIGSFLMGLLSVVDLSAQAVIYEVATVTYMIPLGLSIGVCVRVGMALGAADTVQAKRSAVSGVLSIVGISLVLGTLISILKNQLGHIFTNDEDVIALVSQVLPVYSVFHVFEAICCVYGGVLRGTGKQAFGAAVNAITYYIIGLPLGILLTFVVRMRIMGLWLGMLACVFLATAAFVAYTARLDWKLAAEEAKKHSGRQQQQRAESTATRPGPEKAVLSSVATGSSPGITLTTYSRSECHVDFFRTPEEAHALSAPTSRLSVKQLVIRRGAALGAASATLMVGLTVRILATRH

P-glycoprotein [8] = biological target: T1, P-glycoprotein; test: Substrate properties towards P-gp; format: in vitro ADME
[9] = with ketoconazole 200 mg BID vs vericiguat 1.25 mg SD alone, fed
[10] = following a 10-mg dose once daily

T1 sequence (P08183 whole entry, canonical isoform): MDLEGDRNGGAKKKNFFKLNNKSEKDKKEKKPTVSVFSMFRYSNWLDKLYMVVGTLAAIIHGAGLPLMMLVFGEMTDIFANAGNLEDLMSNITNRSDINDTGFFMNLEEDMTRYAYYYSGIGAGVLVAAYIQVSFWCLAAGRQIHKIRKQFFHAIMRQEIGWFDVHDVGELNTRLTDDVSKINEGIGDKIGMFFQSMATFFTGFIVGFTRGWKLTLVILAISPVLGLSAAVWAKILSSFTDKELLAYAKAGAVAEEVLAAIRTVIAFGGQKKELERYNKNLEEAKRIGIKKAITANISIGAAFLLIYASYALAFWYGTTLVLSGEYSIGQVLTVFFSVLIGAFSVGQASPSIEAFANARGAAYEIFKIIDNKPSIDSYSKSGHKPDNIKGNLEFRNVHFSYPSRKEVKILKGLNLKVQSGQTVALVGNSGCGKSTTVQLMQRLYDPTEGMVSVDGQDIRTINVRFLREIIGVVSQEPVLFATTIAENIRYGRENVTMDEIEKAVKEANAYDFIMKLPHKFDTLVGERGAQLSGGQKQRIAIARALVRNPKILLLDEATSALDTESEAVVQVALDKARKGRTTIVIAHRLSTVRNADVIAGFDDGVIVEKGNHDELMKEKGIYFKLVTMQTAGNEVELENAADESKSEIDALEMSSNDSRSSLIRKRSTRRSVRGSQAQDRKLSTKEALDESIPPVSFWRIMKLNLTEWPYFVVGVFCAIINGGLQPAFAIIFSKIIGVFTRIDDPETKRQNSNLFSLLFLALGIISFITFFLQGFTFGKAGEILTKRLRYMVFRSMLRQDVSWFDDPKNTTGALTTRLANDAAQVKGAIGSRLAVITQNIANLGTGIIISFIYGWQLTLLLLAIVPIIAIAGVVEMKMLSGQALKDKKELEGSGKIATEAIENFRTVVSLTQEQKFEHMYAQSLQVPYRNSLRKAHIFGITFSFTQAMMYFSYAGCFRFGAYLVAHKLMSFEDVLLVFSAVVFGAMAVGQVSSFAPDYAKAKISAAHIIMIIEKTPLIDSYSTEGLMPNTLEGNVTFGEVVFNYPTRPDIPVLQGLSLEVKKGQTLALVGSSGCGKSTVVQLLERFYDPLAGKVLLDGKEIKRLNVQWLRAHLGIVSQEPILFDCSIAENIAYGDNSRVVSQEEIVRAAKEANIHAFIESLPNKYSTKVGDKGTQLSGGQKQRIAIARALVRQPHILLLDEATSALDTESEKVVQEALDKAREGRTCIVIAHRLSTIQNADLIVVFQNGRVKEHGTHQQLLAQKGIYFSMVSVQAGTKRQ

pIC50 (P-glycoprotein [2]): < 4.00
pIC50 (UGT1A6): < 4.30
pIC50 (OAT3): < 5.30
Changes in vericiguat exposure in the phase I DDI studies ([3]; all ten DDI studies): ≤ 30%
Decrease in AUC0–24 of vericiguat [4]: about 7%
Decrease in Cmax of vericiguat [4]: ~9%
pIC50 (OATP1B1): ~4.80
Increase in vericiguat exposure (AUC) ([6]; co-administration with ketoconazole 200 mg twice daily): 13%
AUC of vericiguat, point estimate of treatment ratio [6, 9]: 1.126
Cmax of vericiguat, point estimate of treatment ratio [6, 9]: 1.109
pIC50 (MATE2K): < 5.00
Substrate of P-glycoprotein (P-glycoprotein [8]): substrate
SMILES: COC(=O)Nc1c(N)nc(-c2nn(Cc3ccccc3F)c3ncc(F)cc23)nc1N [Vericiguat]
Clearance ([1]; healthy volunteers): 1.6 L/h
Clearance ([1]; patients with HFrEF): 1.3 L/h
Variability in steady-state AUC ([1]; population PK model, patients with HFrEF): about 30%
Tolerability ([3]; healthy volunteers, all phase I studies): generally well tolerated
Plasma protein binding [5]: approximately 98%
Projected unbound inlet Cmax [7, 10]: 0.03 µM
Unbound Cmax [7, 10]: approximately 0.02 µM
Unbound Cmax ([7]; multiple-dose oral 10 mg once daily in patients with HFrEF): approximately 0.02 µM
Cmax ([7]; read-out: Total Cmax, following a 10-mg dose once daily): ~800 nM
